A word on the MIC: it is the lowest concentration that inhibits growth of the organism.

Each structure is given as a SMILES string.

The record followed here is ChEMBL document CHEMBL3593164, “Rational Design and Synthesis of Thioridazine Analogues as Enhancers of the Antituberculosis Therapy” (J Med Chem, 2015).

For test [1], the system named is Mycobacterium tuberculosis. Nature of the test: Inhibition of multidrug resistance efflux pump in Mycobacterium tuberculosis H37Rv assessed as ofloxacin MIC at 16 ug/ml after 7 days by two-dimensional broth microdilution checkerboard assay. To be noted: 168 h. Background: Broth dilution looks for growth in wells or tubes with falling amounts of substance.
Test [2] deals with Mycobacterium tuberculosis. Nature of the test: Inhibition of multidrug resistance efflux pump in Mycobacterium tuberculosis H37Rv assessed as ethidium bromide MIC at 64 ug/ml after 7 days by two-dimensional broth microdilution checkerboard assay. To be noted: 168 h.
Test [3] deals with Mycobacterium tuberculosis. Nature of the test: Inhibition of multidrug resistance efflux pump in Mycobacterium tuberculosis H37Rv assessed as ethidium bromide MIC at 32 ug/ml after 7 days by two-dimensional broth microdilution checkerboard assay. To be noted: 168 h.
In test [4] the test system is Mycobacterium tuberculosis. The test is described as follows: Inhibition of multidrug resistance efflux pump in Mycobacterium tuberculosis H37Rv assessed as reduction in isoniazid MIC at 256 ug/ml after 7 days by two-dimensional broth microdilution checkerboard assay. Summed up: (§1)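 M. tuberculosis H37Rv two-dimensional broth microdilution checkerboard. MICs of INH, RIF, AMK, OFX or EtBr were determined without and with graded sub-inhibitory compound concentrations, starting at ½ MIC. Where MIC was undeterminable, the highest concentration still permitting growth was taken as ½ MIC. FIC = MIC of antibacterial in combination / MIC alone. FIC ≤0.25 was scored as synergism and ≥2 as antagonism.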

Test [5] relates to Mycobacterium tuberculosis. Nature of the test: Inhibition of multidrug resistance efflux pump in Mycobacterium tuberculosis H37Rv assessed as reduction in rifampin MIC at 256 ug/ml after 7 days by two-dimensional broth microdilution checkerboard assay. Put shortly:
as §1

Test [6] concerns Mycobacterium tuberculosis. Nature of the test: Inhibition of multidrug resistance efflux pump in Mycobacterium tuberculosis H37Rv assessed as reduction in rifampin MIC at 128 ug/ml after 7 days by two-dimensional broth microdilution checkerboard assay.
Test [7] concerns Mycobacterium tuberculosis. Nature of the test: Inhibition of multidrug resistance efflux pump in Mycobacterium tuberculosis H37Rv assessed as reduction in rifampin MIC at 32 ug/ml after 7 days by two-dimensional broth microdilution checkerboard assay. Summed up: as §1
Test [8] relates to Mycobacterium tuberculosis. The test is described as follows: Inhibition of multidrug resistance efflux pump in Mycobacterium tuberculosis H37Rv assessed as reduction in rifampin MIC at 16 ug/ml after 7 days by two-dimensional broth microdilution checkerboard assay. Put shortly: as §1
Test [9] relates to Mycobacterium tuberculosis. The test is described as follows: Inhibition of multidrug resistance efflux pump in Mycobacterium tuberculosis H37Rv assessed as reduction in rifampin MIC at 8 ug/ml after 7 days by two-dimensional broth microdilution checkerboard assay. Summed up: as §1
Test [10] has as its system Mycobacterium tuberculosis. The test is described as follows: Inhibition of multidrug resistance efflux pump in Mycobacterium tuberculosis H37Rv assessed as reduction in amikacin MIC at 64 ug/ml after 7 days by two-dimensional broth microdilution checkerboard assay. Put shortly: as §1
The test system of test [11] is Mycobacterium tuberculosis. Nature of the test: Inhibition of multidrug resistance efflux pump in Mycobacterium tuberculosis H37Rv assessed as reduction in amikacin MIC at 256 ug/ml after 7 days by two-dimensional broth microdilution checkerboard assay. Summed up:
as §1

In test [12] the test system is Mycobacterium tuberculosis. The test is described as follows: Inhibition of multidrug resistance efflux pump in Mycobacterium tuberculosis H37Rv assessed as reduction in ofloxacin MIC at 64 ug/ml after 7 days by two-dimensional broth microdilution checkerboard assay. Summed up: as §1
Test [13] concerns Mycobacterium tuberculosis. The test is described as follows: Inhibition of multidrug resistance efflux pump in Mycobacterium tuberculosis H37Rv assessed as reduction in ofloxacin MIC at 256 ug/ml after 7 days by two-dimensional broth microdilution checkerboard assay. Put shortly:
as §1

The subject of test [14] is Mycobacterium tuberculosis. Nature of the test: Inhibition of multidrug resistance efflux pump in Mycobacterium tuberculosis H37Rv assessed as reduction in ethidium bromide MIC at 64 ug/ml after 7 days by two-dimensional broth microdilution checkerboard assay.
Test [15] has as its system Mycobacterium tuberculosis. Nature of the test: Inhibition of multidrug resistance efflux pump in Mycobacterium tuberculosis H37Rv assessed as reduction in ethidium bromide MIC at 256 ug/ml after 7 days by two-dimensional broth microdilution checkerboard assay. Put shortly: as §1
Test [16] deals with Mycobacterium tuberculosis. Nature of the test: Inhibition of multidrug resistance efflux pump in Mycobacterium tuberculosis H37Rv assessed as reduction in ethidium bromide MIC at 128 ug/ml after 7 days by two-dimensional broth microdilution checkerboard assay.
Test [17] deals with Mycobacterium tuberculosis. The test is described as follows: Inhibition of multidrug resistance efflux pump in Mycobacterium tuberculosis H37Rv assessed as isoniazid MIC at 32 ug/ml after 7 days by two-dimensional broth microdilution checkerboard assay. To be noted: 168 h.
Test [18] relates to Mycobacterium tuberculosis. The test is described as follows: Inhibition of multidrug resistance efflux pump in Mycobacterium tuberculosis H37Rv assessed as rifampin MIC at 32 ug/ml after 7 days by two-dimensional broth microdilution checkerboard assay. To be noted: 168 h.
Test [19] concerns Mycobacterium tuberculosis. Nature of the test: Inhibition of multidrug resistance efflux pump in Mycobacterium tuberculosis H37Rv assessed as rifampin MIC at 16 ug/ml after 7 days by two-dimensional broth microdilution checkerboard assay. To be noted: 168 h.
Test [20] has as its system Mycobacterium tuberculosis. The test is described as follows: Inhibition of multidrug resistance efflux pump in Mycobacterium tuberculosis H37Rv assessed as rifampin MIC at 0.94 ug/ml after 7 days by two-dimensional broth microdilution checkerboard assay. To be noted: 168 h. Put shortly:
(§2)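 M. tuberculosis H37Rv ATCC27294. MICs of INH, RIF, AMK, OFX and EtBr were determined alone and with sub-inhibitory concentrations of test compound by two-dimensional broth microdilution checkerboard. Where a compound's MIC was not determinable, the highest concentration still allowing growth was taken as ½ MIC. FIC = MIC in combination / MIC alone. FIC ≤0.25 was scored as synergism and ≥2 as antagonism.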

Test [21] deals with Mycobacterium tuberculosis. Nature of the test: Inhibition of multidrug resistance efflux pump in Mycobacterium tuberculosis H37Rv assessed as rifampin MIC at 0.12 ug/ml after 7 days by two-dimensional broth microdilution checkerboard assay. To be noted: 168 h. Summed up: as §2
For test [22], the system named is Mycobacterium tuberculosis. The test is described as follows: Inhibition of multidrug resistance efflux pump in Mycobacterium tuberculosis H37Rv assessed as amikacin MIC at 0.23 ug/ml after 7 days by two-dimensional broth microdilution checkerboard assay. To be noted: 168 h. Put shortly: as §2
Test [23] deals with Mycobacterium tuberculosis. The test is described as follows: Inhibition of multidrug resistance efflux pump in Mycobacterium tuberculosis H37Rv assessed as ofloxacin MIC at 3.75 ug/ml after 7 days by two-dimensional broth microdilution checkerboard assay. To be noted: 168 h. Put shortly:
as §2

The subject of test [24] is Mycobacterium tuberculosis. The test is described as follows: Inhibition of multidrug resistance efflux pump in Mycobacterium tuberculosis H37Rv assessed as ofloxacin MIC at 1.88 ug/ml after 7 days by two-dimensional broth microdilution checkerboard assay. To be noted: 168 h. Summed up: as §2
Test [25] deals with Mycobacterium tuberculosis. The test is described as follows: Inhibition of multidrug resistance efflux pump in Mycobacterium tuberculosis H37Rv assessed as ofloxacin MIC at 0.12 ug/ml after 7 days by two-dimensional broth microdilution checkerboard assay. To be noted: 168 h. Put shortly: as §2
Test [26] concerns Mycobacterium tuberculosis. The test is described as follows: Inhibition of multidrug resistance efflux pump in Mycobacterium tuberculosis H37Rv assessed as ethidium bromide MIC at 0.12 ug/ml after 7 days by two-dimensional broth microdilution checkerboard assay. To be noted: 168 h. Put shortly:
as §2

The test system of test [27] is Mycobacterium tuberculosis. The test is described as follows: Inhibition of multidrug resistance efflux pump in Mycobacterium tuberculosis H37Rv assessed as reduction in amikacin MIC at 7.5 ug/ml after 7 days by two-dimensional broth microdilution checkerboard assay. Put shortly: as §1
In test [28] the test system is Mycobacterium tuberculosis. The test is described as follows: Inhibition of multidrug resistance efflux pump in Mycobacterium tuberculosis H37Rv assessed as reduction in ethidium bromide MIC at 7.5 ug/ml after 7 days by two-dimensional broth microdilution checkerboard assay. Summed up: as §1
Test [29] has as its system Mycobacterium tuberculosis. The test is described as follows: Inhibition of multidrug resistance efflux pump in Mycobacterium tuberculosis H37Rv assessed as isoniazid MIC at 7.5 ug/ml after 7 days by two-dimensional broth microdilution checkerboard assay. To be noted: 168 h. Put shortly: as §1
Test [30] deals with Mycobacterium tuberculosis. The test is described as follows: Inhibition of multidrug resistance efflux pump in Mycobacterium tuberculosis H37Rv assessed as reduction in ethidium bromide MIC at 32 ug/ml after 7 days by two-dimensional broth microdilution checkerboard assay. Summed up: as §1

`CN1CCCCC1CCn1ccc2ccc(Br)cc21` (racemic): the MIC was determined as 1 µg/mL in test [1]; 1.56 µg/mL in test [2]; 6.25 µg/mL in test [3]; 0.1 µg/mL in test [17]; 0.0312 µg/mL in test [18]; 0.0625 µg/mL in test [19]. Besides, the “fold change (FC)” value in [4] is recorded as above 128; in test [5], above 164; in test [6], above 164; in test [7] it was 32; in test [8], 16; in test [9], 4. Moreover, the “fold change (FC)” value was above 128 in test [10]; above 128 in test [11]; above 128 in test [12]; above 128 in [13]; 8 in test [14]; above 164 in [15]. Also, the “fold change (FC)” value in test [16] is above 164.

For `COc1ccc(N(CCC2CCCCN2C)C(C)C)cc1OC` (racemic), the MIC in test [1] came to 2 µg/mL; in test [2], 12.5 µg/mL; in test [3], 12.5 µg/mL; in [17], 0.1 µg/mL; in test [18], 0.25 µg/mL; in test [19] it was 0.25 µg/mL. Also, the “fold change (FC)” value was determined as 164 in test [5]; 4 in test [6]; 4 in test [7]; 4 in [8]; 4 in test [9].

As to `CSc1ccc2c(c1)N(CCC1CCCCN1C)c1ccccc1S2` (configuration not stated) [THIORIDAZINE], the MIC in test [20], in test [21], in [22], in test [23], in [24] and in test [25] was 1 µg/mL throughout. In addition, the results for the MIC in test [26] and in test [29] were 6.25 µg/mL and below 0.00078 µg/mL, respectively. For the same compound, the results for the “fold change (FC)” value in test [27] and in [28] were above 128 and above 64, respectively.

With `CN1CCCCC1CCn1cnc2ccccc21` (racemic), the MIC in [1] is 1 µg/mL; in [2], 12.5 µg/mL; in test [3], 12.5 µg/mL; in [17], 0.1 µg/mL; in test [18], 0.5 µg/mL; in test [19], 0.5 µg/mL. Also, the “fold change (FC)” value in [4] is on record as above 128; in [5], above 64; in [11] it was above 128; in test [13], above 128; in test [15] it was above 64.

`CN1CCCCC1CCn1c2ccccc2c2ccccc21` (racemic): the MIC is 1 µg/mL in test [1]; below 0.195 µg/mL in test [2]; 1.56 µg/mL in test [3]; 0.05 µg/mL in [17]; 0.0625 µg/mL in test [18]; 0.5 µg/mL in test [19]. In addition, the “fold change (FC)” value in test [7] is listed as 16; in test [10], above 128; in test [12] it was above 128; in [14] it was above 64; in [30], 4.
